Source: ChEMBL document CHEMBL2176870 (J Med Chem, 2012)
Values after ≈ are worked out from the molar mass of the structure shown.

Key:
[1] = tested on: Staphylococcus haemolyticus; test: Antibacterial activity against methicillin-resistant Staphylococcus haemolyticus; assay type: functional
[2] = AUC (0 to infinity) in Sprague-Dawley rat lung at 2 x 50 mg/kg, iv; assay type: ADME, organism-based; set-up: time infinity, dose 50 mg/kg, route intravenous
In short: (§1)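 Female Sprague–Dawley rats given two iv doses of 50 mg/kg. Levels measured in plasma, liver, kidney, brain, heart and lung. Cmax reported as ng/g for tissue and ng/mL for plasma; AUC(0–∞) as ng·h/mL. Half-life is the terminal elimination value.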

[3] = AUC (0 to infinity) in Sprague-Dawley rat kidney at 2 x 50 mg/kg, iv; assay type: ADME, organism-based; set-up: time infinity, dose 50 mg/kg, route intravenous; in short: as §1
Staphylococcus aureus [4] = test: Antibacterial activity against methicillin-resistant Staphylococcus aureus NRS382; assay type: functional
In short: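 CLSI broth microdilution: serial 2-fold dilutions from 0.06 to 64 μg/mL in cation-adjusted Mueller–Hinton broth, inoculum 5 × 10^5 CFU/mL, 35 °C for 18 h. MIC is the lowest concentration with no visible growth.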

[5] = Cmax in Sprague-Dawley rat brain at 2 x 50 mg/kg, iv; assay type: ADME, organism-based; set-up: dose 50 mg/kg, route intravenous; in short: as §1
Escherichia coli = test: Antibacterial activity against Escherichia coli; assay type: functional
Staphylococcus aureus [6] = test: Antibacterial activity against methicillin-resistant Staphylococcus aureus; assay type: functional
[7] = Inhibition of cytochrome P450; assay type: ADME
[8] = Toxicity in iv dosed mouse; assay type: organism-based; conditions: in vivo
In short: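 Single intravenous dosing in mice; maximum tolerated dose determined.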

Canis familiaris [9] = test: Toxicity in beagle dog assessed as cardiovascular functions up to 100 mg/kg, iv; assay type: organism-based, Canis lupus familiaris, Heart; set-up: dose 100 mg/kg, route intravenous; conditions: in vivo
In short: (§2)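 Beagle dogs given single iv infusions up to 100 mg/kg. Clinical signs and cardiovascular function, including QT interval, were monitored.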

[10] = AUC (0 to infinity) in Sprague-Dawley rat heart at 2 x 50 mg/kg, iv; assay type: ADME, organism-based; set-up: time infinity, dose 50 mg/kg, route intravenous; in short: as §1
[11] = Terminal elimination half life in Sprague-Dawley rat kidney at 2 x 50 mg/kg, iv; assay type: ADME, organism-based; set-up: dose 50 mg/kg, route intravenous; conditions: read-out: beta t1/2 (converted); in short: as §1
[12] = tested on: Staphylococcus epidermidis; test: Antibacterial activity against methicillin-resistant Staphylococcus epidermidis; assay type: functional
Canis familiaris [13] = test: Toxicity in beagle dog assessed as clinical signs of toxicity up to 100 mg/kg, iv; assay type: organism-based, Canis lupus familiaris; set-up: dose 100 mg/kg, route intravenous; conditions: in vivo; in short: as §2
[14] = Cmax in Sprague-Dawley rat lung at 2 x 50 mg/kg, iv; assay type: ADME, organism-based; set-up: dose 50 mg/kg, route intravenous; in short: as §1
[15] = Cmax in Sprague-Dawley rat heart at 2 x 50 mg/kg, iv; assay type: ADME, organism-based; set-up: dose 50 mg/kg, route intravenous; in short: as §1
[16] = AUC (0 to infinity) in Sprague-Dawley rat plasma at 2 x 50 mg/kg, iv; assay type: ADME, organism-based; set-up: time infinity, dose 50 mg/kg, route intravenous; in short: as §1
Neisseria meningitidis = test: Antibacterial activity against Neisseria meningitidis; assay type: functional
[17] = Cmax in Sprague-Dawley rat plasma at 2 x 50 mg/kg, iv; assay type: ADME, organism-based; set-up: dose 50 mg/kg, route intravenous; in short: as §1

Structure (SMILES): CCc1cc(O)c(Oc2ccc(C(N)=O)cc2F)cc1F
- MIC90 [1]: 0.5 µg/mL (≈ 1.7 µM)
- AUC(0-inf) [2]: 18400 ng·h/mL
- AUC(0-inf) [3]: 20300 ng·h/mL
- MIC (Staphylococcus aureus [4]): 0.06 µg/mL (≈ 0.205 µM)
- Cmax [5]: 37800 ng/g
- MIC90 (Escherichia coli): 1 µg/mL (≈ 3.41 µM)
- MIC90 (Staphylococcus aureus [6]): 0.12 µg/mL (≈ 0.409 µM)
- inhibition (INH) [7]: Active
- MTD [8]: > 200 mg/kg
- Activity (Canis familiaris [9]): Non-toxic
- AUC(0-inf) [10]: 23900 ng·h/mL
- half-life [11]: 8.5 h
- MIC90 [12]: 2 µg/mL (≈ 6.82 µM)
- Activity (Canis familiaris [13]): Non-toxic
- Cmax [14]: 28900 ng/g
- Cmax [15]: 42100 ng/g
- AUC(0-inf) [16]: 13900 ng·h/mL
- MIC90 (Neisseria meningitidis): 0.25 µg/mL (≈ 0.852 µM)
- Cmax [17]: 30400 ng/mL
